Columns and labels:
[1] = Inhibition of basal ERK phosphorylation in human MALME-3M cells; type: cell-based
[2] = molecular target: Serine/threonine-protein kinase B-raf (Homo sapiens, UniProt P15056, V600E); assay: Inhibition of full length B-Raf V600E mutant
[3] = molecular target: Tyrosine-protein kinase Fgr (Homo sapiens) (UniProt P09769); assay: Inhibition of FGR at 1 uM
Outline: (§1)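 Kinase selectivity panel reported as percent inhibition of each kinase at a single test-compound concentration. Values are means of at least two experiments.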

[4] = molecular target: Protein-tyrosine kinase 6 (Homo sapiens) (UniProt Q13882); assay: Inhibition of PTK6 at 1 uM; outline: as §1
[5] = molecular target: Receptor-type tyrosine-protein kinase FLT3 (Homo sapiens) (UniProt P36888); assay: Inhibition of FLT3 at 1 uM; outline: as §1
[6] = molecular target: Tyrosine-protein kinase Srms (Homo sapiens) (UniProt Q9H3Y6); assay: Inhibition of SRMS at 1 uM; outline: as §1
[7] = molecular target: Proto-oncogene tyrosine-protein kinase Src (Homo sapiens) (UniProt P12931); assay: Inhibition of SRC at 1 uM; outline: as §1
[8] = molecular target: Tyrosine-protein kinase Lck (Homo sapiens) (UniProt P06239); assay: Inhibition of LCK at 1 uM; outline: as §1
[9] = molecular target: T1, Aurora kinase A (Homo sapiens) (UniProt O14965); assay: Inhibition of aurora A at 1 uM; outline: as §1
T1 sequence (whole entry): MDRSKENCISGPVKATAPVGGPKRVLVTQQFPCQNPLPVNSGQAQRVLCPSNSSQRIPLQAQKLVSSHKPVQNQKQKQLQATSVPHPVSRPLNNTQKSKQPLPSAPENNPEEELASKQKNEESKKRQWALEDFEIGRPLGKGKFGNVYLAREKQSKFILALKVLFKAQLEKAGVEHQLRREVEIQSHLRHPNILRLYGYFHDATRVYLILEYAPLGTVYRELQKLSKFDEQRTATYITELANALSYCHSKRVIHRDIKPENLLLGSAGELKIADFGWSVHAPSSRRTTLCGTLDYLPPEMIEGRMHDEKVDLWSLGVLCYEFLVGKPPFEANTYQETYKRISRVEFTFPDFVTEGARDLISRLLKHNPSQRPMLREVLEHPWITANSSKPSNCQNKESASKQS

Chain of Serine/threonine-protein kinase B-raf (P15056 2-766 V600E limits assumed): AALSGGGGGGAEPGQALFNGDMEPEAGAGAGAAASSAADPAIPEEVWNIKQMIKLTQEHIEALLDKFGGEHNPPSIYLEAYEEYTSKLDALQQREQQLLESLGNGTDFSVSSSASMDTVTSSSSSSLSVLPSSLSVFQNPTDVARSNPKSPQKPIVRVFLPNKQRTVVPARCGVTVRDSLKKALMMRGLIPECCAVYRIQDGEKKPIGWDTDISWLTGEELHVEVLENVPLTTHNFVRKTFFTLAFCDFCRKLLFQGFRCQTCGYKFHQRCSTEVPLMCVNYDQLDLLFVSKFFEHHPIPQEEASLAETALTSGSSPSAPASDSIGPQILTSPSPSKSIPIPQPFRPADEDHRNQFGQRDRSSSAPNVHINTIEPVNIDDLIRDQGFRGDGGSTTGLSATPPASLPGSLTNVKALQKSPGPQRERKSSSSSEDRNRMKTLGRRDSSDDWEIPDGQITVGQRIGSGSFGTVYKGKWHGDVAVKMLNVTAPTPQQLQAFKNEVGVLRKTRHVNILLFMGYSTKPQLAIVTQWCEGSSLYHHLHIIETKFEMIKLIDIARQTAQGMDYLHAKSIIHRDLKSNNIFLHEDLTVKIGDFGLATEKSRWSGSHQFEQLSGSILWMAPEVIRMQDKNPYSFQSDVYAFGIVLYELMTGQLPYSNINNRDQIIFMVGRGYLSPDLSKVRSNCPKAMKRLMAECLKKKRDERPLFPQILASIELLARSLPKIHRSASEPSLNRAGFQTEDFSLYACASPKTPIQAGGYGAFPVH
Chain of Receptor-type tyrosine-protein kinase FLT3 (Homo sapiens) (P36888 whole entry): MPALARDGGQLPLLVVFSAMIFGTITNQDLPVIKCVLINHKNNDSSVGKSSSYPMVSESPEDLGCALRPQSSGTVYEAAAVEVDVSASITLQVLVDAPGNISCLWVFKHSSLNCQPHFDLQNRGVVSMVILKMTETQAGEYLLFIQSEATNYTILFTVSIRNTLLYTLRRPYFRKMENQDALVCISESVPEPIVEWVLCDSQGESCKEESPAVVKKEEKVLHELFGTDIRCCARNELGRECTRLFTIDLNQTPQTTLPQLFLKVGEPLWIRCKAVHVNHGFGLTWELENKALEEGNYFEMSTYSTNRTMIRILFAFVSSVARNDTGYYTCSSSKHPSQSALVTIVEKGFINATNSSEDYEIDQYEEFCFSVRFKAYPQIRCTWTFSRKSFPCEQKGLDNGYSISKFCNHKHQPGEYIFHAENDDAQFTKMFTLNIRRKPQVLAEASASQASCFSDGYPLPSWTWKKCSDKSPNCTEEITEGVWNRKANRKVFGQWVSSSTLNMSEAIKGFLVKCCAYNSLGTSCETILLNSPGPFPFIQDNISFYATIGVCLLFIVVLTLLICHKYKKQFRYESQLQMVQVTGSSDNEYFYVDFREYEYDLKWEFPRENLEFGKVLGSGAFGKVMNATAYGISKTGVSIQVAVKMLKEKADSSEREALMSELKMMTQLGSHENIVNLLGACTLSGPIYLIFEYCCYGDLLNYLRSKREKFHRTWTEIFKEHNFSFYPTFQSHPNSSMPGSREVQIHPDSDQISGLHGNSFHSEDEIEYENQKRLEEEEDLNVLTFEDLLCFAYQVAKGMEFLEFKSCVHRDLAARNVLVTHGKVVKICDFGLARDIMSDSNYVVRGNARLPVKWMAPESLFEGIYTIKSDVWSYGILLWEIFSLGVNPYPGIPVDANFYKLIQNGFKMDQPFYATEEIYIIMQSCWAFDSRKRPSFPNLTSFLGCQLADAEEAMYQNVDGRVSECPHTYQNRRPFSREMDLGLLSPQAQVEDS
Chain of Tyrosine-protein kinase Fgr (Homo sapiens) (P09769 2-529 limits assumed): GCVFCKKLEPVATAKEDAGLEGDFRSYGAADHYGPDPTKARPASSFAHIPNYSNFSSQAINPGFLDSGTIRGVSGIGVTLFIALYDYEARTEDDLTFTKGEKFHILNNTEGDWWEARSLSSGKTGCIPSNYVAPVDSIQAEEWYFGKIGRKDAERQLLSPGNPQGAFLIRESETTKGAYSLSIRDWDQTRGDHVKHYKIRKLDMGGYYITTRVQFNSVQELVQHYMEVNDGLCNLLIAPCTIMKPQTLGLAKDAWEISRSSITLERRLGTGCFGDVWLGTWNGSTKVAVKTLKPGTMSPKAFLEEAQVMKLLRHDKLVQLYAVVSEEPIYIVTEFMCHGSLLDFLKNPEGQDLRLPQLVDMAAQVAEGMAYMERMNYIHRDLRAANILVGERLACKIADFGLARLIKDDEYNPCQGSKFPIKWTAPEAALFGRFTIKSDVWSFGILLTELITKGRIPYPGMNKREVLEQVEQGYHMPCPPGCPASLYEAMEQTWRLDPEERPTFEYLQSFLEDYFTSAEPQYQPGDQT
Chain of Protein-tyrosine kinase 6 (Homo sapiens) (Q13882 whole entry, looked up): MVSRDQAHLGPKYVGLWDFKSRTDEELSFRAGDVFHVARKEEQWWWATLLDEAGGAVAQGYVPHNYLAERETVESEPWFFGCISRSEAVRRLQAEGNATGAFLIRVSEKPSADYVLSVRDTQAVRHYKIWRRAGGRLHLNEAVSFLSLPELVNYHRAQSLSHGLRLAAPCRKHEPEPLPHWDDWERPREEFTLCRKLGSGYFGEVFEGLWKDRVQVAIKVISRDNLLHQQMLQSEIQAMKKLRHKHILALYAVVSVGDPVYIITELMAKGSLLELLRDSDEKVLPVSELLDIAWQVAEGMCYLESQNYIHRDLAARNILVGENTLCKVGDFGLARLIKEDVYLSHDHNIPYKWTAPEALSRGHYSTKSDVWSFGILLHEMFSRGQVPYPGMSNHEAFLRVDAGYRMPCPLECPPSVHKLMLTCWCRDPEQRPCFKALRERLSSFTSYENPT
Chain of Tyrosine-protein kinase Srms (Homo sapiens) (Q9H3Y6 whole entry): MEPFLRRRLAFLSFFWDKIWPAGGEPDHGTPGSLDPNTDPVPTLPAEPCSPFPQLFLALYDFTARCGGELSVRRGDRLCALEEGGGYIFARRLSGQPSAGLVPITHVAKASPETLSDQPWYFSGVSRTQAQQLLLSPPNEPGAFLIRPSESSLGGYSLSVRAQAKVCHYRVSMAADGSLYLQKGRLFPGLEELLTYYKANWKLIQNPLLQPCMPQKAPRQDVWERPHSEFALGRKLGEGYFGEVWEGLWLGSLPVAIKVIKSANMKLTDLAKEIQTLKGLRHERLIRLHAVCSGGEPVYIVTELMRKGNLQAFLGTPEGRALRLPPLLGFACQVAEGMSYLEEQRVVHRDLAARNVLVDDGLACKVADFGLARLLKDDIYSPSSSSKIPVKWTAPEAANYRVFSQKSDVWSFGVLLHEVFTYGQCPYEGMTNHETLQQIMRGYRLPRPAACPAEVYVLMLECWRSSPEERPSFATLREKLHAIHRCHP
Chain of Proto-oncogene tyrosine-protein kinase Src (Homo sapiens) (P12931 2-536 limits assumed): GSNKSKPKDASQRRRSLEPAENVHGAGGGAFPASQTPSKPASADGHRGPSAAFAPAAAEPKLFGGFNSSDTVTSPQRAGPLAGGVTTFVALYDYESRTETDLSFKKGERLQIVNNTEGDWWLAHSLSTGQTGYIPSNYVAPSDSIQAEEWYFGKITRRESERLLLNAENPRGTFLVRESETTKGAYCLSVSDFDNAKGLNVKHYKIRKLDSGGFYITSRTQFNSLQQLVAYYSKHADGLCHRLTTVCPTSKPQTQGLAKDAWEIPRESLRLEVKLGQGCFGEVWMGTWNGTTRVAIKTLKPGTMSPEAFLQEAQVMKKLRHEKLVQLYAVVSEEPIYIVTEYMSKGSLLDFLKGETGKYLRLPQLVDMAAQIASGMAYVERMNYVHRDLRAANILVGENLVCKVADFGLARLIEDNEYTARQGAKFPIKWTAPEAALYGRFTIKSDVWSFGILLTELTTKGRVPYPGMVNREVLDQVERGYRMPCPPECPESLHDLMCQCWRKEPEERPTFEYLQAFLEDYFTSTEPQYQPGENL
Chain of Tyrosine-protein kinase Lck (Homo sapiens) (P06239 2-509 limits assumed): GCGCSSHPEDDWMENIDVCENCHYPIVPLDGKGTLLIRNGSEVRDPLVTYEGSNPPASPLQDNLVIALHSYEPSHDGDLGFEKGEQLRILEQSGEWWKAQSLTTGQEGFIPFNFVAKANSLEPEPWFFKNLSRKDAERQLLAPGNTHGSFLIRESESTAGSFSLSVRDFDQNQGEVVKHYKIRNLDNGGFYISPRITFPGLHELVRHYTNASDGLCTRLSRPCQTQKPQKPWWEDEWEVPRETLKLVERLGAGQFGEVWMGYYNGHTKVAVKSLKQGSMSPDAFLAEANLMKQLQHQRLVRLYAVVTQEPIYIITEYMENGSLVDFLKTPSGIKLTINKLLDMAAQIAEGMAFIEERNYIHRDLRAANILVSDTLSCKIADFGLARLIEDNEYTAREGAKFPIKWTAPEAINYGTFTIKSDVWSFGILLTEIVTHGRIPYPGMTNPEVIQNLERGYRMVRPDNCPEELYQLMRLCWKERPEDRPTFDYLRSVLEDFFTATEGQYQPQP

| SMILES | IC50 [1] | IC50 [2] | other results |
| --- | --- | --- | --- |
| COc1n[nH]c2ncc(NC(=O)c3c(F)ccc(NS(=O)(=O)NCC(F)F)c3F)cc12 | 500 nM | 13 nM | – |
| CCCS(=O)(=O)Nc1ccc(F)c(C(=O)Nc2cnc3[nH]cc(C(F)(F)F)c3c2)c1F | 230 nM | 6.2 nM | – |
| CCCS(=O)(=O)Nc1ccc(F)c(C(=O)Nc2cnc3[nH]nc(CC)c3c2)c1F | 84 nM | 9.2 nM | – |
| COc1n[nH]c2ncc(NC(=O)c3c(F)ccc(NS(=O)(=O)N4CCCC4)c3F)cc12 | 18 nM | 8.6 nM | inhibition [3]: 101%; inhibition [4]: 105%; inhibition [5]: 85%; inhibition [6]: 105%; inhibition [7]: 52%; inhibition [8]: 90%; inhibition [9]: 47% |
| CCS(=O)(=O)Nc1ccc(F)c(C(=O)Nc2cnc3[nH]nc(OC)c3c2)c1F | 62 nM | 25 nM | – |
| CCCS(=O)(=O)Nc1ccc(F)c(C(=O)Nc2cnc3[nH]nc(I)c3c2)c1F | 36 nM | 1.8 nM | – |
| COc1n[nH]c2ncc(NC(=O)c3c(F)ccc(NS(=O)(=O)NC(C)C)c3F)cc12 | 630 nM | 110 nM | – |
| CCCS(=O)(=O)Nc1cc(F)cc(C(=O)Nc2cnc3[nH]ccc3c2)c1F | 400 nM | 76 nM | – |
| O=C(Nc1cnc2[nH]ccc2c1)c1c(F)ccc(NS(=O)(=O)N2CCCC2)c1F | 170 nM | 120 nM | – |
| COc1n[nH]c2ncc(NC(=O)c3c(F)ccc(NS(=O)(=O)c4cccnc4)c3F)cc12 | 83 nM | 0.5 nM | – |
| CCCS(=O)(=O)Nc1ccc(F)c(C(=O)Nc2cnc3[nH]nc(OCC)c3c2)c1F | 12 nM | 2.4 nM | – |
| O=C(Nc1cnc2[nH]ccc2c1)c1c(F)ccc(NS(=O)(=O)CCC(F)(F)F)c1F | 270 nM | 33 nM | – |
| CCCS(=O)(=O)Nc1cc(F)cc(C(=O)Nc2cnc3[nH]nc(OC)c3c2)c1F | 80 nM | 7.5 nM | – |
| CCCS(=O)(=O)Nc1ccc(F)c(C(=O)Nc2cnc3[nH]nc(OCC4COC4)c3c2)c1F | 43 nM | 4.2 nM | – |
| CN(C)S(=O)(=O)Nc1ccc(F)c(C(=O)Nc2cnc3[nH]ccc3c2)c1F | 260 nM | 200 nM | – |
| CCCS(=O)(=O)Nc1cccc(C(=O)Nc2cnc3[nH]ccc3c2)c1F | 290 nM | 87 nM | – |
| CCN(C)S(=O)(=O)Nc1ccc(F)c(C(=O)Nc2cnc3[nH]ccc3c2)c1F | 340 nM | 400 nM | – |
| CCCS(=O)(=O)Nc1ccc(F)c(C(=O)Nc2cnc3[nH]nc(OCC(F)(F)F)c3c2)c1F | 28 nM | 5.3 nM | – |
| COc1n[nH]c2ncc(NC(=O)c3c(F)ccc(NS(=O)(=O)C4CC4)c3F)cc12 | 170 nM | 63 nM | – |
| COc1n[nH]c2ncc(NC(=O)c3c(F)ccc(NS(=O)(=O)c4cn(C)cn4)c3F)cc12 | > 10000 nM | – | – |
| CCCS(=O)(=O)Nc1ccc(Cl)c(C(=O)Nc2cnc3[nH]ccc3c2)c1 | 2100 nM | 88 nM | – |
| CCCS(=O)(=O)Nc1ccc(F)c(C(=O)Nc2cnc3[nH]ccc3c2)c1 | – | 210 nM | – |
| CCCS(=O)(=O)Nc1ccc(F)c(C(=O)Nc2cnc3[nH]cc(C)c3c2)c1F | 62 nM | 16 nM | – |

| SMILES | IC50 [1] | IC50 [2] | other results |
| --- | --- | --- | --- |
| COc1n[nH]c2ncc(NC(=O)c3c(F)ccc(NS(=O)(=O)c4ccc(F)cc4)c3F)cc12 | 340 nM | 46 nM | – |
| CCCS(=O)(=O)Nc1ccc(C)c(C(=O)Nc2cnc3[nH]ccc3c2)c1F | 1400 nM | 170 nM | – |
| O=C(Nc1cnc2[nH]ccc2c1)c1c(F)ccc(NS(=O)(=O)CC(F)(F)F)c1F | 2600 nM | 38 nM | – |
| COc1n[nH]c2ncc(NC(=O)c3c(F)ccc(NS(=O)(=O)c4ccco4)c3F)cc12 | 66 nM | 0.7 nM | – |
| CCCS(=O)(=O)Nc1ccc(F)c(C(=O)Nc2cnc3[nH]cc(Br)c3c2)c1F | 39 nM | – | – |
| CCCS(=O)(=O)Nc1ccc(F)c(C(=O)Nc2cnc3[nH]nc(O[C@@H]4CCOC4)c3c2)c1F | 62 nM | 6.9 nM | – |
| CCCS(=O)(=O)Nc1ccc(F)c(C(=O)Nc2cnc3[nH]nc(C(F)(F)F)c3c2)c1F | 280 nM | 5.8 nM | – |
| O=C(Nc1cnc2[nH]ccc2c1)c1c(F)ccc(NS(=O)(=O)C2CC2)c1F | 710 nM | 99 nM | – |
| CCCS(=O)(=O)Nc1cccc(C(=O)Nc2cnc3[nH]nc(OC)c3c2)c1F | 38 nM | 13 nM | – |
| CCCS(=O)(=O)Nc1ccc(F)c(C(=O)Nc2cnc3[nH]nc(OC)c3c2)c1 | 350 nM | 150 nM | – |
| CCCS(=O)(=O)Nc1ccc(F)c(C(=O)Nc2cnc3[nH]ccc3c2)c1C | – | 680 nM | – |
| O=C(Nc1cnc2[nH]ccc2c1)c1c(F)ccc(NS(=O)(=O)CCCF)c1F | 75 nM | 19 nM | – |
| COc1n[nH]c2ncc(NC(=O)c3c(F)ccc(NS(=O)(=O)c4ccccn4)c3F)cc12 | 280 nM | 16 nM | – |
| COc1n[nH]c2ncc(NC(=O)c3c(F)ccc(NS(=O)(=O)c4cccs4)c3F)cc12 | 30 nM | 0.2 nM | – |
| CCN(C)S(=O)(=O)Nc1ccc(F)c(C(=O)Nc2cnc3[nH]nc(OC)c3c2)c1F | 28 nM | 29 nM | – |
| CCCS(=O)(=O)Nc1ccc(F)c(C(=O)Nc2cnc3[nH]cc(CC)c3c2)c1F | 290 nM | 19 nM | – |
| CCCS(=O)(=O)Nc1ccc(F)c(C(=O)Nc2cnc3[nH]cc(I)c3c2)c1F | 60 nM | 2.2 nM | – |
| COc1n[nH]c2ncc(NC(=O)c3c(F)ccc(NS(=O)(=O)c4ccccc4)c3F)cc12 | 17 nM | – | – |
| CCCCS(=O)(=O)Nc1ccc(F)c(C(=O)Nc2cnc3[nH]ccc3c2)c1F | 120 nM | 40 nM | – |
| CCCS(=O)(=O)Nc1ccc(F)c(C(=O)Nc2cnc3[nH]nc(OC)c3c2)c1C(F)(F)F | – | 530 nM | – |
| CCCS(=O)(=O)Nc1ccc(Cl)c(C(=O)Nc2cnc3[nH]nc(OC)c3c2)c1F | 20 nM | – | – |
| CCCS(=O)(=O)Nc1ccc(F)c(C(=O)Nc2cnc3[nH]ncc3c2)c1F | 62 nM | – | – |
| CCCS(=O)(=O)Nc1ccc(F)c(C(=O)Nc2cnc3[nH]nc(OC)c3c2)c1OC | 180 nM | 110 nM | – |

| SMILES | IC50 [1] | IC50 [2] | other results |
| --- | --- | --- | --- |
| CCCS(=O)(=O)Nc1ccc(Cl)c(C(=O)Nc2cnc3[nH]ccc3c2)c1F | 190 nM | 17 nM | – |
| COc1n[nH]c2ncc(NC(=O)c3c(F)ccc(NS(=O)(=O)CC(C)C)c3F)cc12 | 11 nM | 4.5 nM | – |
| CCCS(=O)(=O)Nc1cc(F)c(F)c(C(=O)Nc2cnc3[nH]ccc3c2)c1F | 410 nM | 19 nM | – |
| COc1n[nH]c2ncc(NC(=O)c3c(F)ccc(NS(=O)(=O)c4ccccc4F)c3F)cc12 | 9.1 nM | 1.8 nM | – |
| CC(C)CS(=O)(=O)Nc1ccc(F)c(C(=O)Nc2cnc3[nH]ccc3c2)c1F | 200 nM | 140 nM | – |
| CCCS(=O)(=O)Nc1ccc(F)c(C(=O)Nc2cnc3[nH]nc(OCC4CCC4)c3c2)c1F | 76 nM | 3.5 nM | – |
| CCCS(=O)(=O)Nc1ccc(OC)c(C(=O)Nc2cnc3[nH]nc(OC)c3c2)c1F | – | 2600 nM | – |
| CCCS(=O)(=O)Nc1ccc(Cl)c(C(=O)Nc2cnc3[nH]nc(OC)c3c2)c1Cl | 40 nM | 1.4 nM | – |
| COc1n[nH]c2ncc(NC(=O)c3c(F)ccc(NS(=O)(=O)c4cc(F)ccc4F)c3F)cc12 | 20 nM | 1 nM | – |
| CCCS(=O)(=O)Nc1ccc(F)c(C(=O)Nc2cnc3[nH]ccc3c2)c1F | 94 nM | – | – |
| COc1n[nH]c2ncc(NC(=O)c3c(F)ccc(NS(=O)(=O)Cc4ccccc4)c3F)cc12 | 830 nM | 190 nM | – |
| CCCS(=O)(=O)Nc1ccc(F)c(C(=O)Nc2cnc3[nH]nc(OC)c3c2)c1F | 19 nM | – | inhibition [3]: 88%; inhibition [4]: 83%; inhibition [5]: 52%; inhibition [6]: 94%; inhibition [7]: 22%; inhibition [8]: 56%; inhibition [9]: 1% |
| COc1n[nH]c2ncc(NC(=O)c3c(F)ccc(NS(=O)(=O)CC4CC4)c3F)cc12 | 31 nM | 17 nM | – |
| O=C(Nc1cnc2[nH]ccc2c1)c1c(F)ccc(NS(=O)(=O)CC2CC2)c1F | 230 nM | 29 nM | – |
| CCCS(=O)(=O)Nc1ccc(F)c(C(=O)Nc2cnc3[nH]nc(Br)c3c2)c1F | 44 nM | – | – |
| CCCS(=O)(=O)Nc1ccc(Cl)c(C(=O)Nc2cnc3[nH]ccc3c2)c1Cl | 206 nM | 8.3 nM | – |
| CCCS(=O)(=O)Nc1ccc(Cl)c(C(=O)Nc2cnc3[nH]nc(OC)c3c2)c1 | 250 nM | 61 nM | – |
| CCNS(=O)(=O)Nc1ccc(F)c(C(=O)Nc2cnc3[nH]nc(OC)c3c2)c1F | 180 nM | 18 nM | – |
| COc1n[nH]c2ncc(NC(=O)c3c(F)ccc(NS(=O)(=O)N(C)C)c3F)cc12 | 63 nM | 18 nM | – |
| CCCS(=O)(=O)Nc1cc(F)c(F)c(C(=O)Nc2cnc3[nH]nc(OC)c3c2)c1F | 100 nM | 2.3 nM | – |
| COc1n[nH]c2ncc(NC(=O)c3c(F)ccc(NS(=O)(=O)CCCF)c3F)cc12 | 13 nM | 1.3 nM | – |
| CCCS(=O)(=O)Nc1ccc(F)c(C(=O)Nc2cnc3[nH]nc(C)c3c2)c1F | 86 nM | – | – |

— ChEMBL document CHEMBL1821716, “Pyrazolopyridine inhibitors of B-RafV600E. Part 2: structure-activity relationships” (Bioorg Med Chem Lett, 2011)
